Assay outcomes as filed in PubChem BioAssay.
Rows were chosen to be rich in hits. Some 4.1% of all compounds tested hit in one or more screens of this group.
Apaf1 inhib = inhibitors of human Apaf-1 apoptosome, primary screen, biochemical, DEVD-Rh110 fluorescence, uHTS. reconstituted apoptosome caspase-3 activity. 330,000 compounds, 0.71% hits. inhibition, % at 20 µM. Apoptotic protease-activating factor 1 (Homo sapiens), O14727; active = inhibition of at least 40% at 20 µM;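 also: plate controls were DMSO wells for no effect and DEVD-CHO caspase inhibitor wells for full effect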
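Assay system – apoptosome proteins · Medium – Hepes buffer, pH 7.5 · Also added – cytochrome c with DEVD-Rh110 · Timing – 30 min compound preincubation, 50 min activation, room temperature · Detection – Rh110 fluorescence, excitation 480 nm, emission 540 nm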
XBP1 UPR activ = activators of adaptive XBP1 UPR arm, primary screen, cell-based, CHO-XBP1 luciferase reporter, luminescence, uHTS; activation, % at 20 µM; IRE1-XBP1 UPR activation; percent of tunicamycin response, DMSO as zero; 330,000 compounds, 0.33% hits;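 active = versus positive control, 20 µM dose yields 30% or more activation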;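 also: 100% = tunicamycin at 10 µg/mL and 0% = DMSO only wells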
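Test system: CHO-XBP1 luciferase reporter cells | Buffer or medium: Serum-containing F12 medium, 10% FBS | Schedule: 6 h compound exposure at 37 °C, 5% CO2 | Detection: Steady-Glo luciferase glow luminescence, 10 min after reagent addition | Read-out basis: Activation, % of tunicamycin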
Mdm2 MdmX PPI = inhibitors of human Mdm2-MdmX association, primary screen, cell-based, luminescence, split luciferase, SaOS-2, uHTS. inhibition, % at 8 µM. AID 485346, 2010. SaOS-2 split-luciferase Mdm2/MdmX complementation. 330,000 compounds, 3% hits. Protein Mdm4 (Homo sapiens) + E3 ubiquitin-protein ligase Mdm2 (Homo sapiens), …;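 active = inhibition of at least 50% at 8 µM in the primary screen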
Target sequence (O15151 whole entry, looked up): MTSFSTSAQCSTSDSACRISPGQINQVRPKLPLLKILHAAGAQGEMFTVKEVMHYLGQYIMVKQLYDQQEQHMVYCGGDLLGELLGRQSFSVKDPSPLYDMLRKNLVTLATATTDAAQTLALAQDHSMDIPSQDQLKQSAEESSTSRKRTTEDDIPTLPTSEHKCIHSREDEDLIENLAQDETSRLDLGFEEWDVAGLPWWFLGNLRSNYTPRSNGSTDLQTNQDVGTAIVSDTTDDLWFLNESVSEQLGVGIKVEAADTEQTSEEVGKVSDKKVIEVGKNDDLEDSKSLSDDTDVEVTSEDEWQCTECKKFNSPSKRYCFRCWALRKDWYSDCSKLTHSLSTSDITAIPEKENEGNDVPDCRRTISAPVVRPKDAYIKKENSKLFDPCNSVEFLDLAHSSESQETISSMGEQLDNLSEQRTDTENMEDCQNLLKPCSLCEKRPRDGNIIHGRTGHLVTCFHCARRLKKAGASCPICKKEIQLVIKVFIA
Target sequence (Q00987 whole entry, looked up): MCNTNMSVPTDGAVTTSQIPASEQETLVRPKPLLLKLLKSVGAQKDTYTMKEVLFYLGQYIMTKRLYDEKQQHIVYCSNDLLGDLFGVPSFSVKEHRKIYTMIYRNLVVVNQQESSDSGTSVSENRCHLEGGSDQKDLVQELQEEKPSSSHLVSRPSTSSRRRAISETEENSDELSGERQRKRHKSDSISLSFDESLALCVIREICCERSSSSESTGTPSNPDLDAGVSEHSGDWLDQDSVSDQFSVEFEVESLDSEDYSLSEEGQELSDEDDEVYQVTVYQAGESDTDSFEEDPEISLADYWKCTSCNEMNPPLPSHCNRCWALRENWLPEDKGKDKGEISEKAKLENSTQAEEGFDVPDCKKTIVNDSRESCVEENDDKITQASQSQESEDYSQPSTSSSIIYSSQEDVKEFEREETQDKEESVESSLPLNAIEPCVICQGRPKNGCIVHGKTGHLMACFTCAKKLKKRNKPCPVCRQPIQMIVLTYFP
CHOP UPR activ = activators of apoptotic CHOP UPR arm, primary screen, cell-based, CHO-CHOP luciferase reporter, luminescence, uHTS | UPR activation; percent of tunicamycin response over DMSO baseline | activation, % at 10 µM | 330,000 compounds, 0.34% hits;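 active = at 10 µM dose, activation of 40% or more, normalized to positive control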;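 also: 100% = tunicamycin at 10 µg/mL and 0% = DMSO alone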
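Assay system: CHO cells with stable CHOP pathway luciferase reporter; Buffer or medium: F12 plus 10% serum; Times: 16-18 h cell attachment, then 6 h compound exposure, 37 °C; Signal: luciferase luminescence; Read-out basis: percent activation relative to tunicamycin control; Control set: tunicamycin high control, DMSO low control.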
UBC13 polyUb = UBC13 polyubiquitin chain formation inhibitors, primary screen, biochemical, TR-FRET, uHTS. inhibition, % at 20 µM. 330,000 compounds, 0.47% hits. Ubiquitin-conjugating enzyme E2 N (Homo sapiens), P61088. AID 485273, 2010; in the data active = inhibition above about 45%, passing the limit was not always enough
Mdm2 MdmX conf = Mdm2-MdmX complex disruptors, retested hits, confirmation, luminescence, single concentration; shares compounds with Mdm2 MdmX PPI; Mdm2-MdmX binding, luminescent assay; inhibition, % at 8 µM; 10,000 compounds, 55% hits; in the data active = inhibition above about 40%
FLuc counter = full-length luciferase signal inhibition, confirmation, counter-screen for Mdm2/MdmX interaction inhibitor project, cell-based, single concentration, SaOS-2 | shares compounds with Mdm2 MdmX PPI | SaOS-2 full-length luciferase counterscreen, luminescence | inhibition, % at 8 µM | 6,200 compounds, 77% hits;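 active = mean inhibition at 8 µM reaching about 37%, which flags the compound as non-specific, limit read from the data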;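 also: p53-null SaOS-2 cells with luciferase driven by a doxycycline-inducible promoter; compound on cells about two nights before reading with doxycycline added after day one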
* = called active by the depositor.

`Nc1nc(C2CC2)c(Sc2sc(N)nc2C2CC2)s1` gave Apaf1 inhib 10, XBP1 UPR activ -4, Mdm2 MdmX PPI 51*, CHOP UPR activ -1, UBC13 polyUb 1, Mdm2 MdmX conf 38 and FLuc counter 119*.
`O=C(NC1(Cc2ccccc2)CCN(CCCc2ccccc2)C1=O)c1ccccc1` (stereo unspecified) gave Apaf1 inhib 15, XBP1 UPR activ -1, Mdm2 MdmX PPI 64*, CHOP UPR activ 2, UBC13 polyUb 21, Mdm2 MdmX conf 54* and FLuc counter 40*.
For CC(C)c1ccc(Nc2nnc(SC3CCOC3=O)s2)cc1 (stereo unspecified) the results were Apaf1 inhib 3, XBP1 UPR activ 1, Mdm2 MdmX PPI 52*, CHOP UPR activ 1, UBC13 polyUb 4 and Mdm2 MdmX conf -3.
`Cc1ccc(S(=O)(=O)NCC(=O)OCC(=O)NCc2ccc(F)cc2)cc1` gave Apaf1 inhib -1, XBP1 UPR activ 1, Mdm2 MdmX PPI -45, CHOP UPR activ 1 and UBC13 polyUb 4.
Screening CCOC(=O)c1[nH]c(C)c(C(=O)Nc2ccc(C)c(Cl)c2)c1C returned Apaf1 inhib 15, XBP1 UPR activ 1, Mdm2 MdmX PPI 35, CHOP UPR activ 0 and UBC13 polyUb -8.
CC[C@]12c3[nH]c4cc(-c5ccco5)ccc4c3CCN1C(=O)[C@@H](CC(=O)NC/C=C(\C)CCC=C(C)C)C[C@@H]2C(=O)N1CCN(C(=O)c2ccco2)CC1 was read as Apaf1 inhib 30, XBP1 UPR activ 9, Mdm2 MdmX PPI 56*, CHOP UPR activ 18 and Mdm2 MdmX conf -1.
Screening COc1cc(/C=C2\SC(N)=NC2=O)cc(OC)c1 returned Apaf1 inhib 0, XBP1 UPR activ 1, Mdm2 MdmX PPI 51*, CHOP UPR activ 0, UBC13 polyUb -8 and Mdm2 MdmX conf 25.
`COC(=O)[C@@]1(C)[C@H]2C(=O)N(Cc3ccccc3)C(=O)[C@H]2[C@H]2CN=C(SCc3ccc(C#N)cc3)N21` gave Apaf1 inhib 5, XBP1 UPR activ 0, Mdm2 MdmX PPI 71*, CHOP UPR activ 6, Mdm2 MdmX conf 70* and FLuc counter 51*.
CC(C)(C)OC(=O)NCCCCCNC(=O)c1[nH]cnc1C(=O)Nc1ccc(Cl)cc1 was read as Apaf1 inhib 22, XBP1 UPR activ 4, Mdm2 MdmX PPI 64*, CHOP UPR activ 4, UBC13 polyUb 1, Mdm2 MdmX conf 36 and FLuc counter 59*.
For Cc1ccc2nc3sc(C(=O)N4CCOCC4)c(N)c3cc2c1 the results were Apaf1 inhib 12, XBP1 UPR activ -5, Mdm2 MdmX PPI 59*, CHOP UPR activ -9, UBC13 polyUb -9, Mdm2 MdmX conf 61* and FLuc counter 103*.
`O=C(Nc1ccc2nc3n(c(=O)c2c1)CCCCC3)c1c(F)ccc([N+](=O)[O-])c1F` gave Apaf1 inhib 17, XBP1 UPR activ -8, Mdm2 MdmX PPI 96*, CHOP UPR activ 7, UBC13 polyUb 10, Mdm2 MdmX conf 100* and FLuc counter 52*.
For CC[C@]1(C(=O)OC)[C@H]2C(=O)N(Cc3ccccc3)C(=O)[C@H]2[C@H]2CN=C(SCC(=O)c3ccccc3)N21 the results were Apaf1 inhib 10, XBP1 UPR activ 1, Mdm2 MdmX PPI 17 and CHOP UPR activ 2.
For COc1ccc(Cl)cc1NC(=O)c1ccoc1C the results were Apaf1 inhib 3, XBP1 UPR activ -1, Mdm2 MdmX PPI -4, CHOP UPR activ -3 and UBC13 polyUb 1.
